Data published in ChEMBL document CHEMBL1128547, “Selective inhibitors of Candida albicans dihydrofolate reductase: activity and selectivity of 5-(arylthio)-2,4-diaminoquinazolines” (J Med Chem, 1995).
Values after ≈ are worked out from the molar mass of the structure shown.

Experiments:
Candida albicans [1] = assay: Ratio of I50 evaluated for inhibition of DHFR in humans to Candida albicans
Summary of the method: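 Selectivity index is the human DHFR I50 divided by the C. albicans DHFR I50. The C. albicans enzyme (E. coli-expressed, 0.2 nM) was run in 0.1 M imidazole chloride, pH 6.4. Recombinant human enzyme (2 nM) was run in 50 mM Sorenson's phosphate, pH 7.0. Enzyme, NADPH and inhibitor were preincubated 2 min before substrate was added. I50 came from linear regression of % inhibition of steady-state velocity vs log concentration.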

Candida albicans [2] = assay: Minimum inhibitory concentration required to inhibit Candida albicans (in vitro); format: functional
Summary of the method: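 Broth dilution in defined medium (NH4Cl, K2HPO4, MgSO4, sodium citrate, PIPES, biotin, glucose; pH 7.1), strain P712 from frozen log-phase stocks. Inoculum 4500 CFU per 3 mL tube, final drug 50–0.01 μg/mL, or microtiter wells (0.05 mL) with 4-fold dilutions. 28 °C, 160 rpm, 20–24 h.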

Row | Structure (SMILES) | Selectivity index (Candida albicans [1]) | MIC (Candida albicans [2]) [µg/mL]
1 | Nc1nc(N)c2c(Sc3ccccc3Cl)cccc2n1 | 2 | 1 (≈ 3.3 µM)
2 | COc1ccc(OC)c(Cc2cnc3nc(N)nc(N)c3c2C)c1 [PIRITREXIM] |  | > 10
3 | Nc1nc(N)c2c(Sc3ccc(Cl)cc3)cccc2n1 |  | 0.5 (≈ 1.65 µM)
4 | CCC(C)(C)c1ccc(Sc2cccc3nc(N)nc(N)c23)cc1 | 10 | 10 (≈ 29.5 µM)
5 | Nc1nc(N)c2c(Sc3ccc(F)cc3)cccc2n1 | 40 | 0.25 (≈ 0.873 µM)
6 | N#Cc1ccc(Sc2cccc3nc(N)nc(N)c23)cc1 | 100 | > 50
7 | Nc1nc(N)c2c(Sc3ccc(N4CCOCC4)cc3)cccc2n1 |  | > 50
8 | Nc1nc(N)c2c(Sc3ccc(Br)cc3)cccc2n1 | 100 | 0.25 (≈ 0.72 µM)
9 | COc1cc(Sc2cccc3nc(N)nc(N)c23)cc(OC)c1OC |  | 5 (≈ 13.9 µM)
10 | COc1cc(NCc2ccc3nc(N)nc(N)c3c2C)cc(OC)c1OC [TRIMETREXATE] |  | > 50
11 | COc1ccccc1Sc1cccc2nc(N)nc(N)c12 | 4 | 10 (≈ 33.5 µM)
12 | CC(C)c1ccc(Sc2cccc3nc(N)nc(N)c23)cc1 |  | 0.25 (≈ 0.805 µM)
13 | COc1ccc(Sc2cccc3nc(N)nc(N)c23)cc1 |  | 0.25 (≈ 0.838 µM)
14 | Nc1nc(N)c2c(Sc3cccc(Cl)c3)cccc2n1 | 6 | 0.5 (≈ 1.65 µM)
15 | CCCCCCc1ccc(Sc2cccc3nc(N)nc(N)c23)cc1 |  | 50 (≈ 142 µM)
16 | CC(C)(C)c1ccc(Sc2c(C#N)ccc3nc(N)nc(N)c23)cc1 |  | > 5

Row | Structure (SMILES) | Selectivity index (Candida albicans [1]) | MIC (Candida albicans [2]) [µg/mL]
17 | CCN(CC)c1ccc(Sc2cccc3nc(N)nc(N)c23)cc1 |  | 2.5 (≈ 7.36 µM)
18 | Nc1nc(N)c2c(Sc3ccc(C4CCCCC4)cc3)cccc2n1 | > 200 | 1 (≈ 2.85 µM)
19 | COc1ccc(Sc2cccc3nc(N)nc(N)c23)cc1OC | 79 | > 50
20 | Nc1ccc(Sc2cccc3nc(N)nc(N)c23)cc1 | 5 | 2.5 (≈ 8.82 µM)
21 | Nc1nc(N)c2c(Sc3ccc([N+](=O)[O-])cc3)cccc2n1 | 100 | 50 (≈ 160 µM)
22 | COc1cccc(Sc2cccc3nc(N)nc(N)c23)c1 |  | 0.25 (≈ 0.838 µM)
23 | CC(C)(C)c1ccc(Sc2c(N)ccc3nc(N)nc(N)c23)cc1 |  | 5 (≈ 14.7 µM)
24 | CC(C)COc1ccc2nc(N)nc(N)c2c1Sc1ccc(C(C)(C)C)cc1 | 10 | 0.8 (≈ 2.02 µM)
25 | COc1cc(Cc2cnc(N)nc2N)cc(OC)c1OC [TRIMETHOPRIM] |  | > 50
26 | CC(C)(C)c1ccc(Sc2cccc3nc(N)nc(N)c23)cc1 |  | 0.1 (≈ 0.308 µM)
27 | Nc1nc(N)c2c(Sc3ccccc3)cccc2n1 |  | 0.05 (≈ 0.186 µM)
28 | CCOc1ccc2nc(N)nc(N)c2c1Sc1ccc(C(C)(C)C)cc1 |  | 1 (≈ 2.71 µM)
29 | Nc1nc(N)c2c(Sc3ccc(O)cc3)cccc2n1 | 5 | 10 (≈ 35.2 µM)
30 | CCc1nc(N)nc(N)c1-c1ccc(Cl)cc1 [PYRIMETHAMINE] |  | > 50
31 | Cc1ccc(Sc2cccc3nc(N)nc(N)c23)cc1 |  | 0.25 (≈ 0.885 µM)
32 | Nc1nc(N)c2c(Sc3ccc(C(F)(F)F)cc3)cccc2n1 | 5 | 25 (≈ 74.3 µM)
